Rows were chosen to be rich in hits. Some 2.3% of all compounds tested hit in one or more screens of this group.
ARFGAP1 inh: inhibitors of rat ARFGAP1 | Q62848 | Arfgap1-stimulated ARF1 GTP hydrolysis, GDP FP detection | inhibition, % at 16.5 µM | 360,000 compounds, 0.26% hits | AID 651572;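 active = inhibition above a per-plate limit, mean inhibition of low control wells plus 3 SD, cut at about 25% in these data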;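 note: 0% = DMSO wells with enzyme and 100% = wells lacking Arfgap1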
Target sequence (Q62848 1-136 limits assumed): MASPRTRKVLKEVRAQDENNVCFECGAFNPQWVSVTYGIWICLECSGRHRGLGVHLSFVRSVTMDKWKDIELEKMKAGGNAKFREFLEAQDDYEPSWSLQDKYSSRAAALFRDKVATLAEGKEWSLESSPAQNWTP
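Assay system: purified rat His6-Arfgap1 residues 1-136 (GAP domain); Reagent: human Δ17 ARF1 bound to GTP; Dosing: 16.5 µM single point, 1.26% DMSO; Times: GTP hydrolysis reaction 2 h at 25 °C; Signal: FP, GDP Alexa 633 tracer displaced from anti-GDP antibody, 620/688 nm; Measure: % inhibition from polarization.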
sPLA2-III inh: Blocks human group III sPLA2 activity; AID 743126; inhibition, % at 12.2 µM; 370,000 compounds, 0.56% hits; QFRET BODIPY PC-A2 liposome hydrolysis, fluorescence;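 active = inhibition above mean plus 3 SD of compounds lying within the high and low control bounds, cut at about 19% in these data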;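 note: 0% = median of test compound wells and 100% = no enzyme DMSO wells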
Calb FLC: affects C. albicans growth with fluconazole | C. albicans CaCi-2 + fluconazole, Alamar Blue growth, 48 h | growth inhibition, % (concentration not given with the values) | 300,000 compounds, 0.57% hits;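 active = growth inhibition above about 58% in most replicates, limit read from the data, passing the limit was not always enough; inconclusive = exactly half the replicates above a set limit; inactive = most replicates below a set limit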;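 note: all wells also contain fluconazole at 8 µg/ml as a sub-toxic cotreatment; 0% = median of DMSO wells and 100% = median of geldanamycin control wells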
SKKanGAS inh: SKKanGAS growth inhibition. 300,000 compounds, 1.3% hits. inhibition, % at 7.5 µM. AID 1662. S. pyogenes SKKanGAS, kanamycin growth, BacTiter-Glo, 6 h;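 active = mean replicate score, as percent of positive control median, at least 50; inconclusive = mean below 50 but one replicate at or above 50; inactive = mean and every replicate below 50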;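 note: strain carries kanamycin resistance gene driven by streptokinase promoter and grows in 40 µg/ml kanamycin; loss of luminescence reflects streptokinase promoter inhibition or plain growth inhibition; 0% = median of DMSO wells and 100% = positive control at its reference dose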
ASAP1 inh: ASAP1 ArfGAP inhibition; ASAP1-stimulated ARF1 GTP hydrolysis, GDP FP detection; 360,000 compounds, 0.19% hits; inhibition, % at 16.5 µM; Q9ULH1; in the data active = inhibition above about 25%;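 note: 0% = vehicle with enzyme and substrate and 100% = no enzyme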
Target sequence (Q9ULH1 325-724 limits assumed): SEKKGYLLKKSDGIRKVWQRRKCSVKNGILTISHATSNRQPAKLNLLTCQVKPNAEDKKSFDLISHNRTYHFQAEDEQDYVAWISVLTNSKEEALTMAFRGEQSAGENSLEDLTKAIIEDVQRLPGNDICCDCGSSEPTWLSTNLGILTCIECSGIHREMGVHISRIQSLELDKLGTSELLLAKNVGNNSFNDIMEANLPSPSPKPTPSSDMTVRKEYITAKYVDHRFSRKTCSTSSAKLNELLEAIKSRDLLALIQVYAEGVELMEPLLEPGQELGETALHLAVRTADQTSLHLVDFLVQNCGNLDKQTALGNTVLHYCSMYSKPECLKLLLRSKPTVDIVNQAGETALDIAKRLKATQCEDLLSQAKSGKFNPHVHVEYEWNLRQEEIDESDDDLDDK
An asterisk follows results filed as active; ? = inconclusive; . = no result given.

SMILES	ARFGAP1 inh	sPLA2-III inh	Calb FLC	SKKanGAS inh	ASAP1 inh
CC(C)COc1ccc(-c2nn(-c3ccccc3)cc2/C=C2/SC(=S)N(CC(=O)O)C2=O)cc1	2.0	-4.9	-3.9	71.8*	-4.5
Cn1c(=O)c2cc(S(=O)(=O)N3CCN(CCO)CC3)ccc2n(C)c1=O	.	-1.8	.	.	.
CC1CCc2c(sc(NS(=O)(=O)c3ccccc3)c2C(=O)OC(C)C)C1 (centres undefined)	0.7	-13.9	.	95.4*	-4.9
CCOC(=O)C1=NOC(C(C)=O)(C(=O)N2CCOCC2)C1 (centres undefined)	.	15.2	.	.	.
Cc1ccc(C(=O)Nc2cccc(-c3cn4ccccc4n3)c2)cc1	11.2	-8.5	93.7*	2.6	8.4
COc1ccc(C)cc1N=Nc1ccc(O)c2ncccc12	-2.9	8.3	108.8*	93.8*	11.2
COC1=C[C@H](C(=O)NCc2ccc(Cl)cc2)C(C)C(c2ccccc2)CC1=O (some centres undefined)	.	-17.5	.	.	.
CC12CCC(C/C1=N\N=C1\NC(=O)/C(=C\c3ccc(Cl)cc3)S1)C2(C)C (centres undefined)	1.7	5.0	1.1	106.0*	10.1
Cc1cccc(Cn2cc(CN3CC(N(C)CCOC(=O)c4cc(C)cc(C)c4)CS3(=O)=O)nn2)c1 (centres undefined)	.	-14.6	.	.	.
O=C(Nc1nc(=O)c2ccccc2s1)c1ccccc1	-8.3	0.6	87.2*	-1.6	-9.9
COc1ccc(/C=N/NC(=O)c2cc(C(C)(C)C)[nH]n2)cc1COc1ccc(F)cc1F	5.3	-16.8	8.8	60.5*	3.6
CCc1cc(=O)oc2cc(OC(C)C(=O)N3CC[C@@]4(O)CCCC[C@H]4C3)ccc12 (some centres undefined)	-12.5	0.2	.	.	13.6
CC1CCc2c(sc(NC(=O)c3nc4ncccn4n3)c2C#N)C1 (centres undefined)	-1.0	-2.8	-2.2	6.8	-3.5
COc1ccc2nc(NC(=O)/C=C/c3ccc4c(c3)OCO4)sc2c1	-4.5	15.3	-10.6	-1.6	0.1
CC(C)CC(=O)NCc1ccc2[nH]c3c(c2c1)CCCC3	-13.3	-4.7	119.0*	-3.6	-4.3
COc1cc2c(c(OC)c1OC)[C@@]1(c3ccccc3)CCCC[C@H]1[C@@H]2NC(=O)C(F)(F)F	-4.4	-2.3	.	.	4.5
O=C(CCl)Nc1ccc(N=Nc2ccccc2)cc1	9.4	7.8	-33.6	-4.8	0.6
Cc1ccc(/C=N/Nc2ccnc3cc(Cl)ccc23)c(C)c1	17.3	-6.5	-7.0	94.7*	9.2
COc1ccc(N=C2Sc3ccccc3[C@@H]3C[C@H]4[C@H](CON4C)CN23)c(OC)c1	-3.5	4.9	.	.	0.5
O=C(Nc1nnc(-c2ccc(Cl)cc2)o1)C1=COCCO1	-2.0	-10.5	42.1	-1.7	5.9
CCc1ccc(NSc2ccccc2[N+](=O)[O-])cc1	1.4	13.3	-4.7	76.0*	10.7
Cc1ccccc1Nc1ncccc1C(=O)N1CCOCC1	-15.6	-1.1	108.7*	-7.8	13.2
COC(=O)c1sc2cc(C(F)(F)F)cnc2c1-c1ccccc1	-7.4	0.5	-7.2	-0.8	-9.9
COc1ccc(C2N=C(Nc3ccc(C)cc3)Nc3nc(C)cc(=O)n32)cc1 (centres undefined)	-17.0	-0.2	109.9*	-1.0	-5.7
O=C(CCCC(=O)Nc1cccc(Br)c1)N/N=C/c1cc([N+](=O)[O-])ccc1O	5.5	-17.2	7.0	99.2*	2.5
SMILES	ARFGAP1 inh	sPLA2-III inh	Calb FLC	SKKanGAS inh	ASAP1 inh
Cc1cc(C(=O)NCC(=O)OC(C(=O)Nc2cc(C(F)(F)F)ccc2Cl)c2ccccc2)ccc1[N+](=O)[O-] (centres undefined)	-5.6	-28.1	9.4	52.7*	5.2
CC(C)N1CCC(N2CCN(CCCc3ccccc3)CC2CCO)CC1 (centres undefined)	-3.0	7.5	-0.8	-5.3	4.6
O=C(NNc1ccccc1)C(CCO)C(=O)NNc1ccccc1	2.9	2.2	100.3*	5.1	2.7
CC(C)(C)NC(=O)C(c1cccnc1)N(C(=O)c1cccs1)c1ccc(C(C)(C)C)cc1 (centres undefined)	.	11.7	.	.	.
CCC(C)Nc1nc(N)c([N+](=O)[O-])c(Nc2cc(OC)ccc2OC)n1 (centres undefined)	11.6	0.0	7.6	68.7*	13.9
COc1ccc(NS(=O)(=O)c2ccc(O)c(NC(=O)c3cc4c(C)nn(-c5ccc(F)cc5)c4s3)c2)cc1	.	.	-8.0	108.6*	.
Cc1cc(C)cc(OCC(C)CN2CCC(C(O)(c3ccccc3)c3ccccc3)CC2)c1 (centres undefined)	.	-15.8	.	.	.
Cc1ccc(-c2nn(CCC(=O)O)cc2/C=C\C(=O)c2ccc(Br)cc2)cc1	4.7	-38.8	?	73.4*	4.4
CCn1c(=O)c(C(=O)Nc2ccccc2)c(O)c2ccccc21	7.6	-2.0	-7.9	1.8	4.5
Cc1cc(N2CCC(C)CC2)nc(-n2nc(C)cc2C)n1	5.7	2.0	?	95.4*	0.7
O=C(c1ccncc1)N1CCN(S(=O)(=O)c2cccc(F)c2)CC1	9.0	4.4	0.1	1.6	-10.9
CCC(CC)COC(=O)C1=C(C)NC(=O)NC1c1ccccc1Br (centres undefined)	-9.6	3.7	10.0	2.9	12.9
COc1ccccc1/C=N/NC(=O)CN(C1=NS(=O)(=O)c2ccccc21)c1ccccc1	39.7*	-13.1	2.1	0.6	7.7
N#CC(C#N)=NNc1ccc([N+](=O)[O-])cc1	0.3	-7.6	-6.7	86.5*	-4.9
CCCNCC1C(Oc2ccc(Cl)cc2Cl)C(=O)N1c1cccc(C)c1C (centres undefined)	6.3	-8.1	-10.8	6.1	8.2
COc1cc2c(c(OC)c1OC)C1(CCCCC1)CC2NS(=O)(=O)C(C)C (centres undefined)	2.5	5.8	.	.	12.3
Cc1ccc2c(c1)[C@H]1[C@H](CO2)[C@H](c2ccccc2)[C@]2(C)C(=O)Nc3ccc(F)cc3C(=O)N12	12.9	1.1	.	.	5.5
O=C(CSc1nc2ccc(Nc3nc(N4CCOCC4)nc(N4CCOCC4)n3)cc2s1)Nc1ccccc1	0.2	-4.0	.	.	-0.8
CCCC(=O)Nc1nc2c(C)c(Cl)ccc2s1	3.1	-3.5	-7.3	6.0	3.2
C/C(CCc1ccccc1)=N\NC(=S)NCCc1ccccc1	-7.2	7.5	14.6	7.3	2.5
CCn1c(=O)c(C(=O)NNC(=O)Cc2ccccc2)c(O)c2ccccc21	9.6	6.0	3.3	54.3*	-3.8
COc1cc(/C=C/C(=O)Nc2cccnc2)cc(OC)c1OC	10.0	-6.1	75.6*	-5.5	7.7
C/C(=N/NC(=O)c1cc(-c2ccccc2)nc2c(Cl)cccc12)c1cccnc1	10.7	6.7	63.9	89.5*	11.7
COC(=O)[C@@]12CCCCC3=C1N(CCC3)C(=O)[C@H]2CC(=O)N1CCCC1	.	16.5	.	.	.
COc1ccc2[nH]c3c(=O)n(/N=C/c4ccc(OC)c(CN5CCCC5)c4)c(C)nc3c2c1	3.9	-1.6	7.9	72.3*	-1.5
Cc1ccc(NC(=O)/C(C#N)=N/Nc2ccc(C(=O)O)cc2)c(C)c1	-2.4	-2.3	6.0	-2.2	0.9
COC(=O)c1cc(-c2ccc(C(C)=O)cc2)c(=O)n2c1CCC2	.	-4.6	.	.	.
Cc1nn(-c2ccccc2)c(NC(=O)C(C)C)c(-c2ccccc2)c1=O	-3.9	18.4	-6.1	2.0	3.7
CCOC(=O)CN1C(=O)C(O)(CC(=O)c2cccc(OC)c2)c2ccccc21 (centres undefined)	26.2*	6.8	-80.0	-2.6	12.3
O=C(c1cc2ccccc2o1)N1CCN(C/C=C/c2ccccc2)CC1	-5.2	-27.5	-0.2	-4.2	2.5

Screening results from PubChem BioAssay.
